Shown are actives, neighbours in structure and some others; about 3.6% of the full set was active somewhere.
Measles CPE: protection of cells from measles virus | Measles virus-infected cells, CPE protection, absorbance | protection (pct of control), % at 4 µM | 140,000 tested, 1.5% active | AID 841; in the data active = protection mostly above about 24%, no sharp cut-off; inactive = mostly below about 26%
BB579 growth dn: chemicals that inhibit yeast BB579 growth in restrictive medium (lifespan-shortening candidates). 140,000 tested, 0.51% active. S. cerevisiae BB579 growth, OD615, 48 h. inhibition, % at 10 µM;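 active = inhibition above a set limit, 3 SD over the mean compound inhibition, cut at about 44% in these data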
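System: Saccharomyces cerevisiae DeaD strain BB579, replicative lifespan model yeast | Buffer or medium: Restrictive glucose-based CSMM-D medium | Times: 4 h preincubation and 48 h exposure at 30 °C | Detection: OD615 turbidity measurement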
Yeast lifespan up: extends the lifespan of yeast. S. cerevisiae growth with nicotinamide, OD615; deaD strain in restrictive glucose medium. inhibition of the nicotinamide effect, % at 10 µM. 130,000 tested, 0.68% active. AID 775;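 active = inhibition above a set limit, placed 3 SD over the median of all compounds, cut at about 26% in these data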
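Assay system: engineered S. cerevisiae DeaD replicative-lifespan strain, galactose-grown log-phase cells; medium: restrictive CSMM-D dextrose medium; also added: nicotinamide, 1.5 mM, co-present with compound; schedule: 48 h compound exposure at 30 °C, humidified; detection: absorbance at 615 nm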
RAM network inh: inhibitors of the yeast RAM network | S. cerevisiae dse1pr::URA3 reporter, 5-FOA growth OD615, 2 d; analog-sensitive cbk1-as2 kinase mutant strain | 190,000 tested, 1.8% active | inhibition, % at 50 µM;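 active = inhibition above a set limit, 3 SD over mean compound inhibition, cut at about 8.4% in these data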;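 also: inhibition rescues growth on 5-FOA so higher OD means more RAM inhibition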
Hits are given with their value.

What do the screens show for `CCc1cccc(NC(=O)c2cc(S(=O)(=O)N(C)C)ccc2N2CCCC2)c1`?
RAM network inh: 11.3

What do the screens show for `O=C(Nc1ccc(F)cc1F)c1sccc1SCc1cccc(C(F)(F)F)c1`?
Measles CPE: inactive; BB579 growth dn: inactive; Yeast lifespan up: inactive; RAM network inh: inactive

Results for O=C(O)c1cccc(NC(=O)c2ccc(Cl)c(S(=O)(=O)N3CCCCCC3)c2)c1 ?
RAM network inh: 9.7

How did N#C/C(=C\c1cccs1)C(=O)Nc1nccs1 do in these assays?
RAM network inh: inactive

What do the screens show for `CN(Cc1nc(Cc2cccc(F)c2)no1)CC1CCOCC1`?
RAM network inh: inactive

How did CCCC(=O)N1CCN(c2ccc([N+](=O)[O-])cc2Cl)CC1 do in these assays?
Measles CPE: inactive; BB579 growth dn: inactive; Yeast lifespan up: inactive; RAM network inh: inactive

Results for Cc1cccc(NC(=S)NC23CN4CN(CN(C4)C2)C3)c1C ?
RAM network inh: inactive

What do the screens show for `CCCc1[nH]nc2c1C(c1ccc(OC)c(CSC3=NCCS3)c1)C(C#N)=C(N)O2` (configuration not stated)?
Measles CPE: 28; BB579 growth dn: inactive; Yeast lifespan up: inactive; RAM network inh: inactive

What do the screens show for `O=S(=O)(Nc1ccc(-n2cccc2)cc1)c1ccc(F)cc1`?
RAM network inh: inactive

How did CCCc1[nH]nc2c1C(c1cc(OC)cc(OC)c1)C(C#N)=C(N)O2 (configuration not stated) do in these assays?
Measles CPE: 83; BB579 growth dn: inactive; Yeast lifespan up: inactive; RAM network inh: inactive

How did CC(C)(C)NC(=O)Nc1ccc2nccnc2c1 do in these assays?
Measles CPE: inactive; BB579 growth dn: inactive; Yeast lifespan up: inactive; RAM network inh: inactive

Results for N#Cc1nc(COc2ccccc2)oc1N1CCOCC1 ?
Measles CPE: inactive; BB579 growth dn: inactive; Yeast lifespan up: inactive; RAM network inh: inactive

What do the screens show for `COc1ccc(-c2ccc(CO)o2)cc1N`?
RAM network inh: inactive

What do the screens show for `CCn1c2ccc(Cl)cc2c2nc3ccccc3nc21`?
Measles CPE: inactive; BB579 growth dn: inactive; Yeast lifespan up: inactive; RAM network inh: inactive

How did COc1ccc(-c2nc(C#N)c(N3CCN(c4ccccc4)CC3)o2)cc1 do in these assays?
Measles CPE: inactive; BB579 growth dn: inactive; Yeast lifespan up: inactive; RAM network inh: inactive

What do the screens show for `O=C(NNC(=S)Nc1ccccc1)C1CCCCC1`?
RAM network inh: inactive

How did CC(=O)c1cccc(NC(=O)Nc2ccc3c(c2)N(C)C(=O)CS3)c1 do in these assays?
Measles CPE: inactive; BB579 growth dn: inactive; Yeast lifespan up: inactive; RAM network inh: 8.5

Results for Cc1ccc(NC(=O)CCC(=O)NNC(=O)NC2CCCCC2)c(C)c1 ?
RAM network inh: inactive

Results for CC(C)OC(=O)c1nnn(-c2nonc2N)c1CN1CCc2ccccc2C1 ?
Measles CPE: inactive; BB579 growth dn: inactive; Yeast lifespan up: inactive; RAM network inh: inactive

Results for Cc1[nH]c2ccccc2c1C(=O)COC(=O)c1ccc2c(=O)n3c(nc2c1)CCC3 ?
RAM network inh: 9.1

Results for O=C(CCN1C(=O)S/C(=C\c2ccccc2)C1=O)Nc1ccc(S(=O)(=O)Nc2nccs2)cc1 ?
Measles CPE: inactive; BB579 growth dn: inactive; Yeast lifespan up: inactive; RAM network inh: inactive

What do the screens show for `O=C(OC(C(=O)NCc1cccs1)c1ccccc1F)c1ccco1` (configuration not stated)?
Measles CPE: 42.0; BB579 growth dn: inactive; RAM network inh: inactive

What do the screens show for `CC(C)NC(=O)CC(c1ccccc1)c1cc(Br)ccc1O` (configuration not stated)?
Measles CPE: inactive; BB579 growth dn: inactive; Yeast lifespan up: inactive; RAM network inh: inactive

How did COc1ccc(C(=O)Nn2c(SCC(=O)c3ccc(Cl)cc3)nc3ccccc3c2=O)cc1 do in these assays?
Measles CPE: 84; BB579 growth dn: inactive; Yeast lifespan up: inactive; RAM network inh: inactive

Results for O=Cc1ccccc1Oc1nc(N2CCOCC2)nc(N2CCOCC2)n1 ?
RAM network inh: inactive

How did Cc1cccc(/C=c2\s/c(=C\C(=O)C(C)(C)C)[nH]c2=O)c1 do in these assays?
Measles CPE: inactive; BB579 growth dn: inactive; Yeast lifespan up: inactive; RAM network inh: inactive

What do the screens show for `CCOC(=O)c1c(-c2ccc(OC)cc2)csc1NC(=O)CSc1ncnc2sccc12`?
Measles CPE: 43; BB579 growth dn: inactive; Yeast lifespan up: inactive; RAM network inh: inactive

What do the screens show for `O=C(CCSCCc1ccccn1)Nc1ccc(Cc2ccncc2)cc1`?
RAM network inh: inactive

Results for O=C(CSc1nc2ccccc2s1)Nc1ccc2c(c1)oc1ccccc12 ?
Measles CPE: 26; BB579 growth dn: inactive; Yeast lifespan up: inactive; RAM network inh: inactive

Results for O=C(Cc1ccccc1[N+](=O)[O-])N1CCc2ccccc2C1 ?
RAM network inh: inactive

Results for c1ccc(SCCOCCN2CCc3ccccc3C2)cc1 ?
Measles CPE: inactive; BB579 growth dn: inactive; Yeast lifespan up: inactive; RAM network inh: inactive

How did Cc1cccc(C)c1NC(=O)CCN1C(=O)C2C3CCC(C3)C2C1=O (configuration not stated) do in these assays?
Measles CPE: 21.0; BB579 growth dn: inactive; Yeast lifespan up: inactive; RAM network inh: inactive

How did NS(=O)(=O)c1cccc(NC(=O)CCSc2ccccc2Cl)c1 do in these assays?
Measles CPE: inactive; BB579 growth dn: inactive; Yeast lifespan up: inactive; RAM network inh: inactive

How did N#C/C(=N/O)c1nc(-c2ccc(F)cc2)cs1 do in these assays?
Measles CPE: inactive; BB579 growth dn: 54; Yeast lifespan up: inactive; RAM network inh: inactive

What do the screens show for `Cc1cc(NCCN2CCOCC2)n2nc(C)c(-c3ccccc3)c2n1`?
Measles CPE: inactive; BB579 growth dn: inactive; Yeast lifespan up: inactive; RAM network inh: inactive

What do the screens show for `CCCCCCCCCSc1n[nH]c(N)n1`?
Measles CPE: 59.9; BB579 growth dn: inactive; Yeast lifespan up: inactive; RAM network inh: inactive

Results for CC(O)CNc1nc2ccccc2n1CC(=O)N1CCN(Cc2ccccc2)CC1 (configuration not stated) ?
RAM network inh: inactive

How did O=C1Nc2ccccc2C12OCC1(CO2)COC2(OC1)C(=O)Nc1ccccc12 (configuration not stated) do in these assays?
Measles CPE: inactive; BB579 growth dn: inactive; Yeast lifespan up: 67; RAM network inh: inactive

How did CSc1ccc(CN(C)C(C)C(=O)NCc2ccccc2)cc1 (configuration not stated) do in these assays?
RAM network inh: inactive

Results for O=C(CSc1nc2cc(Cl)ccc2s1)N1CCN(C(=O)c2ccco2)CC1 ?
Measles CPE: 61.3; BB579 growth dn: inactive; Yeast lifespan up: inactive; RAM network inh: inactive

How did CC(C)OC(=O)c1cc2c(ccn2C)n1CC(=O)N(Cc1ccccc1)c1ccc(F)cc1 do in these assays?
Measles CPE: 56.2; BB579 growth dn: inactive; Yeast lifespan up: inactive; RAM network inh: inactive

How did O=C(CCc1ccccc1)NNC(=S)NC(=O)c1ccccc1 do in these assays?
Measles CPE: inactive; BB579 growth dn: 69; Yeast lifespan up: inactive; RAM network inh: inactive

Results for O=C(c1ccccc1)c1nn(-c2ccc(Cl)cc2)c(=O)cc1C(F)(F)F ?
Measles CPE: inactive; BB579 growth dn: inactive; Yeast lifespan up: 32; RAM network inh: inactive

High-throughput results as filed in PubChem BioAssay.
